Activity calls are given as the source filed them. No cut-off for these calls is given here.
What was measured:
Popillia japonica [1] = assay: Insecticidal activity against Popillia japonica at 240 g/kg SC assessed as moribund behaviour measured after 24 to 56 days by irrigation injection method; format: functional, organism-based
Paralobesia [2] = assay: Insecticidal activity against Paralobesia viteana infested grapevine assessed as reduction in clusters infested with moth by early-season irrigation injection method (reference value: 34.3 +/- 4.4 %); format: functional; set-up: scale not given: the % may be the effect or the level left
Popillia japonica [3] = assay: Insecticidal activity against Popillia japonica at 240 g/kg SC assessed as moribund behaviour measured after 3 days by irrigation injection method; format: functional, organism-based
Paralobesia [4] = assay: Insecticidal activity against Paralobesia viteana infested grapevine assessed as reduction in clusters infested with moth by mid-season irrigation injection method (reference value: 11 +/- 1.9 %); format: functional; set-up: scale not given: the % may be the effect or the level left
Popillia japonica [5] = assay: Insecticidal activity against Popillia japonica at 240 g/kg SC assessed as moribund behaviour measured after 10 to 19 days by irrigation injection method; format: functional, organism-based
Popillia japonica [6] = assay: Insecticidal activity against Popillia japonica assessed as reduction in leaf damage measured up to 63 days post treatment by laboratory bioassay; format: functional, organism-based
How it was run: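 Leaves were taken from vines treated by irrigation injection (6 June and 6 July 2007). Four uninjured leaves per treatment plot were offered to Japanese beetles in the laboratory. Leaf area removed (cm²) was measured weekly, from 4 days before the second injection to […] after it.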

Popillia japonica [7] = assay: Insecticidal activity against Popillia japonica at 240 g/kg SC assessed as reduction in leaf damage measured after 35 days by irrigation injection method (reference value: 50.97 +/- 7.2 %); format: functional; set-up: scale not given: the % may be the effect or the level left
Popillia japonica [8] = assay: Insecticidal activity against Popillia japonica at 240 g/kg SC measured after 1 to 24 days by irrigation injection method; format: functional, organism-based
How it was run: (§1)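 Insecticide was injected into the drip irrigation on 6 June and 6 July 2007, in seven-vine rows. Japanese beetles were counted on vines in the field at intervals after treatment. Total beetles per row were log(x+1) transformed and analysed by ANOVA with […] post hoc tests.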

Popillia japonica [9] = assay: Insecticidal activity against Popillia japonica at 552 g/kg SC assessed as moribund behaviour measured after 10 to 19 days by irrigation injection method; format: functional, organism-based
Popillia japonica [10] = assay: Insecticidal activity against Popillia japonica at 552 g/kg SC assessed as moribund behaviour measured after 24 to 56 days by irrigation injection method; format: functional, organism-based
Popillia japonica [11] = assay: Insecticidal activity against Popillia japonica at 552 g/kg SC measured after 1 to 24 days by irrigation injection method; format: functional, organism-based; how it was run: as §1
Popillia japonica [12] = assay: Insecticidal activity against Popillia japonica at 552 g/kg SC assessed as reduction in leaf damage measured after 35 days by irrigation injection method (reference value: 50.97 +/- 7.2 %); format: functional; set-up: scale not given: the % may be the effect or the level left
Popillia japonica [13] = assay: Insecticidal activity against Popillia japonica at 552 g/kg SC measured after 24 days by irrigation injection method; format: functional, organism-based; how it was run: as §1
Popillia japonica [14] = assay: Insecticidal activity against Popillia japonica at 552 g/kg SC measured after 14 days by irrigation injection method; format: functional, organism-based; how it was run: as §1
Popillia japonica [15] = assay: Insecticidal activity against Popillia japonica at 552 g/kg SC assessed as moribund behaviour measured after 3 days by irrigation injection method; format: functional, organism-based
Popillia japonica [16] = assay: Insecticidal activity against Popillia japonica at 500 g/kg WG assessed as moribund behaviour measured after 10 to 19 days by irrigation injection method; format: functional, organism-based
Popillia japonica [17] = assay: Insecticidal activity against Popillia japonica at 500 g/kg WG assessed as moribund behaviour measured after 24 to 56 days by irrigation injection method; format: functional, organism-based
Popillia japonica [18] = assay: Insecticidal activity against Popillia japonica at 500 g/kg WG assessed as moribund behaviour measured after 3 days by irrigation injection method; format: functional, organism-based
Popillia japonica [19] = assay: Insecticidal activity against Popillia japonica at 500 g/kg WG assessed as reduction in leaf damage measured after 35 days by irrigation injection method (reference value: 50.97 +/- 7.2 %); format: functional; set-up: scale not given: the % may be the effect or the level left

SMILES | Activity (Popillia japonica [1]) | Activity (Paralobesia [2]) | Activity (Popillia japonica [3]) | Activity (Paralobesia [4]) | Activity (Popillia japonica [5]) | Activity (Popillia japonica [6]) | Activity (Popillia japonica [7]) | Activity (Popillia japonica [8]) | Activity (Popillia japonica [9]) | Activity (Popillia japonica [10]) | Activity (Popillia japonica [11]) | Activity (Popillia japonica [12]) | Activity (Popillia japonica [13]) | Activity (Popillia japonica [14]) | Activity (Popillia japonica [15]) | Activity (Popillia japonica [16]) | Activity (Popillia japonica [17]) | Activity (Popillia japonica [18]) | Activity (Popillia japonica [19])
CN1COCN(Cc2cnc(Cl)s2)/C1=N\[N+](=O)[O-] [THIAMETHOXAM] | inactive | 25.3% | inactive | 7% | inactive | Active | 27.67% | inactive |  |  |  |  |  |  |  |  |  |  | 
O=[N+]([O-])/N=C1\NCCN1Cc1ccc(Cl)nc1 [IMIDACLOPRID] |  | 11.8% |  | 1% |  | Active |  |  | Active | Active | Active | 4.43% | Active | Active | Active |  |  |  | 
CN/C(=N\[N+](=O)[O-])NCc1cnc(Cl)s1 [CLOTHIANIDINE] |  | 31.7% |  | 6% |  | inactive |  |  |  |  |  |  |  |  |  | inactive | inactive | inactive | 48.3%
